Runt-SMMHC FRET = inhibitors of human RUNX1 Runt domain binding to CBFb-SMMHC | Cerulean-Runt/Venus-CBFb-SMMHC FRET ratio 530/480, 1 h | inhibition, % at 20 µM | Q01196+Q13951 | hit rate 0.74% among 220,000;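 active means mean inhibition across duplicate retests at 20 µM reaching about 50%, limit read from the data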;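 further: 0% = DMSO wells and 100% = wells with excess untagged CBFb-SMMHC; inhibitors lower the FRET ratio by blocking Runt binding to CBFb-SMMHC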
PHOSPHO1 inh = inhibitors of human PHOSPHO1 phosphatase; inhibition, % at 13.3 µM; hit rate 1.1% among 290,000; recombinant PHOSPHO1, absorbance phosphatase assay; Q8TCT1; in the data active means inhibition above about 60%
Runt-CBFb FRET = inhibitors of human RUNX1 Runt domain binding to CBFb. inhibition, % at 20 µM. hit rate 0.46% among 220,000. Cerulean-Runt/Venus-CBFb FRET ratio 530/480, 1 h. AID 1496;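 active means inhibition over about 50% at 20 µM in the single-dose screen, limit read from the data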;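 further: 0% = DMSO wells and 100% = excess unlabeled CBFb competitor control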
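Measured by: fluorescence energy transfer, 422 nm excitation, 530/480 nm emission; test system: Cerulean-tagged RUNX1 Runt domain (FRET donor) fusion protein; buffer or medium: Tris pH 7.5 buffer with BSA; compound: one dose, 20 µM compound, 1% DMSO; times: two 1 h room-temperature incubations shielded from light; benchmarks: unlabeled CBFb 5 µM, positive control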
Wee1 degr inh = inhibitors of human Wee1 degradation; HeLa Luc-Wee1K328M stability, luciferase luminescence; 100% = proteasome inhibitor MG132 effect; reporter increase, % at 5 µM; hit rate 1.2% among 220,000; AID 1321;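 active means activation above the mean of all tested compounds plus 3 SD, set per screening run, cut at about 8.8% in these data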;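 further: cells exposed to compound for 20 h before luminescence read; 0% = DMSO alone and 100% = MG132 at 30 µM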
Target sequence (P30291 whole entry K328M): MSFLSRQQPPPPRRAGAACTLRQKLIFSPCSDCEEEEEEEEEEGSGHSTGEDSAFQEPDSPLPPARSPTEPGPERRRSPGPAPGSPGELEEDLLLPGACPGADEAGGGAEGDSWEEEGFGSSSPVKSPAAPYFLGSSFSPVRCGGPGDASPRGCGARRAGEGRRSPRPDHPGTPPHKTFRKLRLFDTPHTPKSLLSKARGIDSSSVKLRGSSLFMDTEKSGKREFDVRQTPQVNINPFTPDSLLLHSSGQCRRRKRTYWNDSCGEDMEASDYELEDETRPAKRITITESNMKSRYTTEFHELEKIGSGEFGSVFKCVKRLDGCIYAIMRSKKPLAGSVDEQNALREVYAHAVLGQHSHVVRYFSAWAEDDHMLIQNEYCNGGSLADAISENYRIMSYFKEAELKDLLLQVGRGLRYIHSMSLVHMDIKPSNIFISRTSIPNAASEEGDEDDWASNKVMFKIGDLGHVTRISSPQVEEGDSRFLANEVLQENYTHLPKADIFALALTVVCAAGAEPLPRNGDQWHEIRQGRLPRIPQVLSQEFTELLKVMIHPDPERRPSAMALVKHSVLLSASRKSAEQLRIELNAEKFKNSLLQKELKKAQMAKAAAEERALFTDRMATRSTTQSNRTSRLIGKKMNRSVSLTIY
RanGTP-Imp inh = disruptors of Ran-importin-beta complex formation – biochemical, FRET, CFP-Ran, YFP-importin-beta, homogeneous, primary screen; hit rate 1.1% among 300,000; inhibition, % (no concentration beside the values); cell-free CFP-Ran/YFP-importin-beta FRET ratio;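 active means more than half of the replicate wells show a fall in the fluorescence ratio signal beyond about 16%, limit read from the data, passing the limit was not always enough; inconclusive means exactly half of the replicate wells pass the set limit; inactive means fewer than half of replicates pass the limit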;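 further: 0% = DMSO wells and 100% = Ran loaded with GDP instead of GTP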
Efa HMGR inh = E. faecalis class II HMG-CoA reductase inhibition | purified E. faecalis HMGR, NADPH absorbance 340 nm kinetic | inhibition, % at 10 µM | hit rate 0.41% among 190,000 | AID 1066;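 active means inhibition above a set limit, the median over all tested compounds plus 3 SD, cut at about 9.5% in these data; inconclusive means no clear call, values can overlap the other calls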;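 further: enzyme runs in reverse so mevalonate oxidation gives rising NADPH absorbance; 0% = complete reaction with DMSO and 100% = background rate lacking mevalonate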
Wee1 degr conf = human Wee1 degradation inhibition, confirmation; shares compounds with Wee1 degr inh; HeLa Luc-Wee1K328M degradation, luminescence; vehicle 0%, proteasome-blocked wells 100%; activation, % at 5 µM; hit rate 4% among 1,100; in the data active means activation above about 8.9%
* marks the source's active call; other numbers are inactive results; ? = inconclusive; . = no result given. Sampled rows, rich in hits. Any-hit rate of the full collection: about 3.4%.

SMILES | Runt-SMMHC FRET | PHOSPHO1 inh | Runt-CBFb FRET | Wee1 degr inh | RanGTP-Imp inh | Efa HMGR inh | Wee1 degr conf
COc1ccc(NC(=O)COc2ccc(N(C)S(=O)(=O)c3ccc(Cl)cc3)cc2)cc1OC | . | . | . | . | 3.7 | . | .
CC(c1ccccc1)n1cc(C(=O)NCC2COc3ccccc3O2)nn1 (centres undefined) | -0.4 | -5.6 | -2.5 | 15.2* | . | -3.6 | 3.0
Cc1[nH]nc2c1C(c1c[nH]c3ccccc13)C(C#N)=C(N)O2 (centres undefined) | -1.5 | 43.2 | -2.8 | 2.1 | 5.9 | . | .
Cc1ccc(S(=O)(=O)N(C)C)cc1NC(=O)C(C)N(C)CCOc1ccc(Cl)cc1 (centres undefined) | . | -7.2 | . | . | -5.5 | . | .
CCOc1ccc(NC(=O)c2cc(Cl)nc3ccccc23)cc1 | -2.5 | 27.7 | -1.7 | -0.7 | 5.8 | . | .
COC(=O)c1ccc2c(c1)S(=O)(=O)NC(=NCc1ccco1)S2 | -1.9 | 75.3* | 4.8 | -0.3 | -5.6 | 0.0 | .
CN1N=C(C(=O)N2CCc3c([nH]c4ccccc34)C2c2ccccc2Cl)CCC1=O (centres undefined) | 2.5 | 48.2 | 1.5 | 11.8* | -0.5 | -2.1 | 1.9
CC(=O)Nc1ccc2nc3ccccc3nc2c1 | 81.5 | -113.1 | -143.8 | 23.7* | -72.8 | . | -0.5
CCN(CC)S(=O)(=O)c1ccc(/C=C/C(=O)Nc2ccc(Br)cc2F)cc1 | 0.6 | -6.8 | 0.7 | 1.4 | 2.3 | -2.0 | .
COc1ccccc1CNC(=O)/C(C#N)=C/c1ccc(OC)c(OC)c1OC | . | 2.5 | . | . | -0.6 | . | .
CCOc1cc(/C=C\[N+](=O)[O-])ccc1OCC(=O)N1CCOCC1 | -1.3 | 19.9 | 2.9 | 3.2 | -4.0 | -2.4 | .
COc1ccccc1NS(=O)(=O)c1ccc(NC(=O)N2CCCCC2)cc1 | . | 47.6 | . | . | 1.6 | . | .
CCOC(=O)N1CCN(C(=O)CCCCn2c(=S)[nH]c3ccsc3c2=O)CC1 | 19.8 | 11.4 | 7.1 | 13.1* | -2.6 | -5.1 | 1.1
NS(=O)(=O)c1ccc(NC(=O)CSc2nc3ccccc3[nH]2)cc1 | 3.8 | 22.8 | -0.6 | 11.3* | -1.5 | -2.6 | 2.2
O=C(CSc1nnnn1C1CCCCC1)Nc1ccc(F)cc1 | -1.8 | 48.2 | 0.2 | 3.7 | -3.9 | 2.0 | .
COc1ccc(NC(=O)CNC(=O)Cn2cnc3sc4c(c3c2=O)CCCC4)cc1OC | . | 32.4 | . | . | 1.9 | . | .
Cc1ccc2nc(SCC(=O)NCC3CCCO3)c(C#N)cc2c1 (centres undefined) | -2.3 | 8.7 | 1.5 | 11.5* | 2.7 | -0.3 | 2.6
CSc1ccc(CCNC(=O)C2CCCN(c3nn4c(=O)cc(C)nc4s3)C2)cc1 (centres undefined) | . | 19.1 | . | . | -0.9 | . | .
CC(C)Cn1c(N)c(C(=O)COC(=O)c2ccc([N+](=O)[O-])o2)c(=O)n(C)c1=O | 2.8 | 21.0 | 0.7 | 15.7* | 0.4 | -5.2 | 3.1
COc1ccc(N2CCN(C(c3ccc4ncccc4c3)c3nnnn3C(C)(C)C)CC2)cc1 (centres undefined) | -3.4 | 32.5 | 1.1 | 11.2* | 1.3 | -3.6 | -0.4
COc1ccccc1CNC(=O)c1cccc(NC(=O)c2ccccc2)c1 | -1.7 | 32.2 | -0.5 | -0.1 | -1.8 | 0.5 | .
Cc1nc2ccc(F)cc2cc1C(=O)NCc1ccco1 | 4.4 | -6.9 | 2.1 | -2.1 | 0.1 | -0.7 | .
CCOc1ccc(C2(C)NC(=O)N(CCN(C)C)C2=O)cc1 (centres undefined) | . | 28.7 | . | . | -2.7 | . | .
CN1CCN(c2oc(Cc3cccc4ccccc34)nc2C#N)CC1 | 2.1 | -11.4 | -0.5 | 13.0* | 0.0 | . | 0.3
Cc1cc(/C=C2\SC(=S)NC2=O)c(C)n1-c1ccccc1 | 17.3 | -48.3 | 25.5 | 15.2* | 9.3 | . | 4.2
SMILES | Runt-SMMHC FRET | PHOSPHO1 inh | Runt-CBFb FRET | Wee1 degr inh | RanGTP-Imp inh | Efa HMGR inh | Wee1 degr conf
COc1cc(C)nc(Oc2ccc(OCc3ccccc3)nn2)n1 | -2.2 | 9.4 | 1.8 | 1.7 | 1.0 | -0.4 | .
COc1ccccc1N(C)S(=O)(=O)c1ccc(Cl)c(C(=O)NC2=NCCS2)c1 | 1.4 | 27.7 | -0.8 | 11.8* | -2.5 | -4.4 | 1.9
Cc1cccc(-n2c(SCC(=O)O)nc3sc4c(c3c2=O)CCC4)c1 | -3.6 | 15.7 | -0.5 | 13.1* | 2.8 | . | -0.3
CCN(CCCNC(=O)c1nn(C)c2c1CS(=O)(=O)c1ccccc1-2)Cc1ccccc1 | . | 34.1 | . | . | 1.1 | . | .
Cc1ccsc1/C=N\NC(=O)c1cc(C(C)(C)C)[nH]n1 | -10.1 | 46.4 | 1.3 | 44.4* | 3.2 | 0.9 | 2.8
O=S(=O)(c1ccc(Cl)cc1Cl)n1ccc2cccnc21 | 1.3 | 32.6 | -0.5 | 12.5* | ? | -4.5 | 5.6
COc1ccc(N(CCCN2C(=O)c3cccc4cccc(c34)C2=O)C(=O)c2cccc(OC)c2)cc1 | 3.8 | 15.8 | -1.6 | 2.9 | -0.5 | -1.4 | .
S=C(Nc1ccc(CN2CCCCC2)cc1)Nc1cccc(Cl)c1Cl | . | 16.2 | . | . | 2.3 | . | .
CNC(=O)C(=O)NCCc1ccc(Cl)cc1 | -0.2 | 39.8 | -1.6 | 20.4* | -4.4 | -1.3 | 0.5
CCOC(=O)C1(CC2CCCCO2)CCN(C(=O)Nc2ccccc2SC)CC1 (centres undefined) | -3.1 | 18.3 | -2.8 | 11.7* | 0.9 | 9.4 | 2.5
CC(=O)Nc1ccccc1NC(=O)C/C(C)=N/NC(=O)c1cccnc1 | . | -10.1 | . | . | 3.3 | . | .
COc1ccc(C(=O)NC2CC2)cc1OC1CCN(Cc2ccc(Cl)cc2)CC1 | . | 51.4 | . | . | 0.4 | . | .
COc1ccc(N=Cc2c(O)n(-c3cccc(C)n3)c(=O)c3ccccc23)cc1 | 7.0 | -29.0 | -10.1 | 1.4 | 14.0 | -1.5 | .
O=C(O)Cn1c(CCS(=O)(=O)c2ccc(Br)cc2)nc2ccccc21 | 0.8 | 0.2 | -1.1 | 12.8* | 0.4 | -0.6 | -0.7
Cc1ccc(S(=O)(=O)N2CCOCC2)cc1C(=O)N(C)CCOc1ccc(Cl)cc1 | 1.7 | -11.4 | -2.2 | 11.7* | 2.0 | . | -0.1
CSc1ccccc1C(=O)NC1CCCCCC1 | -0.4 | 3.2 | 0.6 | 14.2* | -4.1 | 3.4 | 2.0
Clc1ccc(Cn2ncc3c(N4CCCC4)ncnc32)cc1 | -5.3 | -12.9 | 0.2 | 16.5* | 1.7 | -4.3 | -0.9
CN(C)C(=S)N=Nc1[nH]c2ccccc2c1O | 0.5 | -184.9 | 3.0 | 11.0* | 4.4 | 7.8 | -0.8
CCN1c2ccccc2-c2nc3ccccc3n2C1c1ccncc1 (centres undefined) | 2.7 | 15.5 | -0.2 | 16.0* | 0.9 | 3.8 | -1.1
O=C(/C=C/c1ccccc1)NCCS(=O)(=O)N1CCN(c2ccccc2F)CC1 | . | . | . | . | 0.2 | . | .

Assay outcomes as filed in PubChem.
